# Measured values: ChEMBL document CHEMBL1914430, “Synthesis of some new 1,3,5-trisubstituted pyrazolines bearing benzene sulfonamide as anticancer and anti-inflammatory agents” (Bioorg Med Chem Lett, 2011)
# Key:
# Type in all cases: functional
# OVCAR-3 = experiment: Anticancer activity against human OVCAR3 cells after 48 hrs; details: OVCAR-3, 48 h
# In short: (§1)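 NCI 60-line panel protocol with a 48 h incubation. Per line: GI50 = concentration giving 50% decrease in net cell growth; TGI = total growth inhibition; LC50 = net 50% loss of initial cells. When the level was not reached or was exceeded, the value is given as greater or less than the highest or lowest concentration tested.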
# SN12C = experiment: Anticancer activity against human SN12C cells after 48 hrs; in short: as §1
# BT-549 = experiment: Anticancer activity against human BT549 cells after 48 hrs; details: BT-549, 48 h; for CC50: read-out: LC50 (the source's name)
# In short: (§2)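 NCI Drug Evaluation Branch 60-cell-line screen across leukemia, melanoma, lung, colon, CNS, ovarian, renal, prostate and breast panels. The incubation period is 48 h. Parameters are derived from dose–response data: GI50 is the concentration giving 50% decrease in net growth, TGI is total growth inhibition, and LC50 is net 50% loss of initial cells. Values beyond the tested range are reported as greater or less than the maximum or minimum concentration.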
# OVCAR-5 = experiment: Anticancer activity against human OVCAR5 cells after 48 hrs; details: OVCAR-5, 48 h; in short: as §1
# A549 = experiment: Anticancer activity against human A549 cells after 48 hrs; details: A549, 48 h; in short: as §2
# TK-10 = experiment: Anticancer activity against human TK10 cells after 48 hrs; details: TK-10, 48 h
# In short: (§3)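 NCI ~60 human tumour cell line panel with a 48 h incubation. GI50 is the concentration giving a 50% fall in net growth, TGI gives total growth inhibition, and LC50 gives a net 50% loss of initial cells. An effect not reached or exceeded is reported as greater or less than the highest or lowest concentration tested.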
# IGROV-1 = experiment: Anticancer activity against human IGROV1 cells after 48 hrs; details: IGROV-1, 48 h; in short: as §2
# SK-MEL-2 = experiment: Anticancer activity against human SK-MEL-2 cells after 48 hrs; details: SK-MEL-2, 48 h; in short: as §1
# SK-MEL-28 = experiment: Anticancer activity against human SK-MEL-28 cells after 48 hrs; details: SK-MEL-28, 48 h; for CC50: read-out: LC50 (the source's name); in short: as §1
# CCRF-CEM = experiment: Anticancer activity against human CCRF-CEM cells after 48 hrs; in short: as §2
# MDA-MB-468 = experiment: Anticancer activity against human MDA-MB-468 cells after 48 hrs; details: MDA-MB-468, 48 h; for CC50: read-out: LC50 (the source's name); in short: as §2
# SF-268 = experiment: Anticancer activity against human SF268 cells after 48 hrs; details: SF-268, 48 h; in short: as §1
# MCF7 = experiment: Anticancer activity against human MCF7 cells after 48 hrs; details: MCF7, 48 h; in short: as §2
# SR = experiment: Anticancer activity against human SR cells after 48 hrs; in short: as §1
# NCI-H226 = experiment: Anticancer activity against human NCI-H226 cells after 48 hrs; details: NCI-H226, 48 h; for CC50: read-out: LC50 (the source's name); in short: as §1
# Rattus norvegicus [1] = experiment: Antiinflammatory activity in Wistar rat assessed as inhibition of carrageenan-induced hind paw edema at 20 mg/kg, po administered 30 mins before carrageenan challenge measured after 5 hrs by plethysmometer
# In short: (§4)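 Wistar rats of either sex, 150–175 g, fasted 16 h, n = 6 per group. Compound given orally at 20 mg/kg as a suspension in 1% CMC in water (10 mL/kg); controls got vehicle only. After 30 min, 0.1 mL of 1% carrageenan in saline was injected subplantar into the left hind paw. Paw volume was measured by plethysmometer at 0, 3 and 5 h. Inhibition = (1 − Vt/Vc) × 100, reported as mean ± SEM.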
# KM12 = experiment: Anticancer activity against human KM12 cells after 48 hrs; details: KM12, 48 h; in short: as §2
# MDA-MB-231 = experiment: Anticancer activity against human MDA-MB-231 cells after 48 hrs; details: MDA-MB-231, 48 h; for CC50: read-out: LC50 (the source's name); in short: as §2
# Rattus norvegicus [2] = experiment: Antiinflammatory activity in Wistar rat assessed as inhibition of carrageenan-induced hind paw edema at 20 mg/kg, po administered 30 mins before carrageenan challenge measured after 3 hrs by plethysmometer; in short: as §4
# HL-60(TB) = experiment: Anticancer activity against human HL-60(TB) cells after 48 hrs; details: HL-60, 48 h
# In short: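 NCI 60-cell-line panel protocol: cells exposed to compound for 48 h. Initial one-dose screen at 10⁻⁵ M. GI50 = concentration giving 50% decrease in net cell growth. TGI = concentration giving total growth inhibition. LC50 = concentration giving net 50% loss of initial cells at the end of incubation. A value not reached or exceeded is reported as greater or less than the highest or lowest concentration tested.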
# SK-OV-3 = experiment: Anticancer activity against human SKOV3 cells after 48 hrs; details: SK-OV-3, 48 h; for CC50: read-out: LC50 (the source's name); in short: as §1
# NCI-H522 = experiment: Anticancer activity against human NCI-H522 cells after 48 hrs; details: NCI-H522, 48 h; in short: as §1
# M14 = experiment: Anticancer activity against human M14 cells after 48 hrs; details: M14, 48 h; for CC50: read-out: LC50 (the source's name); in short: as §2
# HCT-116 = experiment: Anticancer activity against human HCT116 cells after 48 hrs; details: HCT-116, 48 h; for CC50: read-out: LC50 (the source's name); in short: as §2
# EKVX = experiment: Anticancer activity against human EKVX cells after 48 hrs; details: for CC50: read-out: LC50 (the source's name); in short: as §2
# HCT-15 = experiment: Anticancer activity against human HCT15 cells after 48 hrs; details: HCT-15, 48 h; for CC50: read-out: LC50 (the source's name); in short: as §2
# U-251 = experiment: Anticancer activity against human U251 cells after 48 hrs; details: U-251, 48 h; for CC50: read-out: LC50 (the source's name); in short: as §3
smiles,measurement,setting,value
Cc1cc(O)c(C2=NN(c3ccc(S(N)(=O)=O)cc3)C(c3ccccc3O)C2)cc1Cl (stereo not drawn),GI50,OVCAR-3,1.81 µM
same,LC50 (concentration giving 50% net loss of initial cells),OVCAR-3,11.3 µM
same,TGI,OVCAR-3,3.73 µM
same,GI50,SN12C,4.08 µM
same,LC50,SN12C,43.1 µM
same,TGI,SN12C,15.3 µM
same,GI50,BT-549,2.47 µM
same,TGI,BT-549,8.18 µM
same,CC50,BT-549,58.7 µM
same,GI50,OVCAR-5,1.73 µM
same,LC50,OVCAR-5,8.12 µM
same,TGI,OVCAR-5,3.75 µM
same,GI50,A549,3.69 µM
same,LC50 (net 50% loss of initial cells),A549,60.5 µM
same,TGI,A549,15.5 µM
same,GI50,TK-10,3.3 µM
same,LC50,TK-10,27.2 µM
same,TGI,TK-10,6.85 µM
same,GI50,IGROV-1,1.63 µM
same,LC50 (net 50% loss of initial cells),IGROV-1,37.4 µM
same,TGI,IGROV-1,11.2 µM
same,GI50,SK-MEL-2,11 µM
same,LC50,SK-MEL-2,67 µM
same,TGI,SK-MEL-2,27.2 µM
same,GI50,SK-MEL-28,4.05 µM
same,TGI,SK-MEL-28,13.5 µM
same,CC50,SK-MEL-28,37.8 µM
same,GI50,CCRF-CEM,4.17 µM
same,LC50 (concentration causing net 50% loss of initial cells),CCRF-CEM,> 100 µM
same,TGI,CCRF-CEM,> 100 µM
same,GI50,MDA-MB-468,2.58 µM
same,TGI,MDA-MB-468,7.92 µM
same,CC50,MDA-MB-468,37.6 µM
same,GI50,SF-268,2.64 µM
same,LC50 (concentration killing 50% of initial cells),SF-268,51.9 µM
same,TGI,SF-268,8.06 µM
same,GI50,MCF7,2.66 µM
same,LC50,MCF7,49.5 µM
same,TGI,MCF7,9.77 µM
same,GI50,SR,2.22 µM
same,LC50 (concentration killing 50% of initial cells),SR,> 100 µM
same,TGI,SR,26.7 µM
same,GI50,NCI-H226,2.21 µM
same,TGI,NCI-H226,7.55 µM
same,CC50,NCI-H226,86.5 µM
same,inhibition in vivo at 20 mg/kg,Rattus norvegicus [1],59.5%
same,GI50,KM12,1.78 µM
same,LC50 (concentration causing net 50% loss of initial cells),KM12,6.82 µM
same,TGI,KM12,3.48 µM
same,GI50,MDA-MB-231,2.3 µM
same,TGI,MDA-MB-231,6.69 µM
same,CC50,MDA-MB-231,29.5 µM
same,inhibition in vivo at 20 mg/kg,Rattus norvegicus [2],73.6%
same,GI50,HL-60(TB),2.99 µM
same,LC50,HL-60(TB),> 100 µM
same,TGI,HL-60(TB),7.32 µM
same,GI50,SK-OV-3,4.41 µM
same,TGI,SK-OV-3,14.9 µM
same,CC50,SK-OV-3,38.6 µM
same,GI50,NCI-H522,2.15 µM
same,LC50 (concentration killing 50% of initial cells),NCI-H522,28 µM
same,TGI,NCI-H522,6.28 µM
same,GI50,M14,1.76 µM
same,TGI,M14,3.4 µM
same,CC50,M14,6.56 µM
same,GI50,HCT-116,1.66 µM
same,TGI,HCT-116,3.02 µM
same,CC50,HCT-116,5.5 µM
same,GI50,EKVX,1.99 µM
same,TGI,EKVX,7.16 µM
same,CC50,EKVX,39.7 µM
same,GI50,HCT-15,3.64 µM
same,TGI,HCT-15,13.4 µM
same,CC50,HCT-15,44.7 µM
same,GI50,U-251,2.78 µM
same,TGI,U-251,7.76 µM
same,CC50,U-251,26.9 µM
Cc1cc(O)c(C2=NN(c3ccc(S(N)(=O)=O)cc3)C(/C=C/c3ccccc3)C2)cc1Cl (stereo not drawn),GI50,OVCAR-3,11.5 µM
same,LC50 (concentration giving 50% net loss of initial cells),OVCAR-3,70.2 µM
same,TGI,OVCAR-3,28.4 µM
same,GI50,SN12C,11.1 µM
same,LC50,SN12C,59.4 µM
same,TGI,SN12C,25.6 µM
same,GI50,BT-549,6.12 µM
same,TGI,BT-549,21.3 µM
same,CC50,BT-549,54.5 µM
same,GI50,OVCAR-5,3.18 µM
same,LC50,OVCAR-5,38.3 µM
same,TGI,OVCAR-5,14.7 µM
same,GI50,A549,11 µM
same,LC50 (net 50% loss of initial cells),A549,86 µM
same,TGI,A549,30.8 µM
same,GI50,TK-10,14.8 µM
same,LC50,TK-10,60.7 µM
same,TGI,TK-10,29.9 µM
same,GI50,IGROV-1,4.32 µM
same,LC50 (net 50% loss of initial cells),IGROV-1,68.7 µM
same,TGI,IGROV-1,19.8 µM
same,GI50,SK-MEL-2,16.8 µM
same,LC50,SK-MEL-2,> 100 µM
same,TGI,SK-MEL-2,58.2 µM
same,GI50,SK-MEL-28,10.9 µM
same,TGI,SK-MEL-28,23.8 µM
same,CC50,SK-MEL-28,52 µM
same,GI50,CCRF-CEM,17.7 µM
same,LC50 (concentration causing net 50% loss of initial cells),CCRF-CEM,> 100 µM
same,TGI,CCRF-CEM,50 µM
same,GI50,MDA-MB-468,3.94 µM
same,TGI,MDA-MB-468,13.8 µM
same,CC50,MDA-MB-468,37.2 µM
same,GI50,SF-268,5.63 µM
same,LC50 (concentration killing 50% of initial cells),SF-268,46.7 µM
same,TGI,SF-268,19.5 µM
same,GI50,MCF7,3.93 µM
same,LC50,MCF7,40.1 µM
same,TGI,MCF7,16.1 µM
same,GI50,SR,12.7 µM
same,LC50 (concentration killing 50% of initial cells),SR,89.7 µM
same,TGI,SR,33.8 µM
same,GI50,NCI-H226,5.21 µM
same,TGI,NCI-H226,19.2 µM
same,CC50,NCI-H226,51.8 µM
same,inhibition in vivo at 20 mg/kg,Rattus norvegicus [1],71.4%
same,GI50,KM12,11.7 µM
same,LC50 (concentration causing net 50% loss of initial cells),KM12,> 100 µM
same,TGI,KM12,34.8 µM
same,GI50,MDA-MB-231,4.56 µM
same,TGI,MDA-MB-231,16.3 µM
same,CC50,MDA-MB-231,40.8 µM
same,inhibition in vivo at 20 mg/kg,Rattus norvegicus [2],78.9%
same,GI50,HL-60(TB),68.3 µM
same,LC50,HL-60(TB),> 100 µM
same,TGI,HL-60(TB),100 µM
same,GI50,SK-OV-3,5.52 µM
same,TGI,SK-OV-3,17.9 µM
same,CC50,SK-OV-3,42.7 µM
same,GI50,NCI-H522,4.62 µM
same,LC50 (concentration killing 50% of initial cells),NCI-H522,61.8 µM
same,TGI,NCI-H522,19.4 µM
same,GI50,M14,6.16 µM
same,TGI,M14,19.3 µM
same,CC50,M14,44.2 µM
same,GI50,HCT-116,2.4 µM
same,TGI,HCT-116,14.6 µM
same,CC50,HCT-116,38.2 µM
same,GI50,EKVX,14.2 µM
same,TGI,EKVX,35.3 µM
same,CC50,EKVX,87.4 µM
same,GI50,HCT-15,18.9 µM
same,CC50,HCT-15,> 100 µM
same,GI50,U-251,3.79 µM
same,TGI,U-251,15.6 µM
same,CC50,U-251,39.5 µM
